Assay outcomes from PubChem.
A selection: hits, their analogues and other compounds. The true share with any hit is near 2.5%.
DSG3 Ab inh: human desmoglein-3 autoantibody binding inhibition; P32926; DSG3-coupled beads, scFv-anti-DSG3-GFP binding, flow cytometry; stronger effect = lower value; binding (percent of control), % at 10 µM; actives 0.48% (n = 310,000); AID 588358;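 active = binding more than 3 SD below its plate's average and above zero; inconclusive = below that plate limit but binding exactly zero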;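 note: hits lower antibody fragment binding to DSG3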
TRPC4 block: blocks the mouse TRPC4 cation channel; B-score at 10 µM; AID 2247; Q9QUQ5; actives 0.39% (n = 300,000); HEK293 TRPC4beta/mu-opioid, DAMGO-evoked Fluo4 calcium flux; stronger effect = lower value;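 active = B-score over 3 SD under the library average, no early fluorescence shift, positive overall ratio signal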
Target sequence (Q9QUQ5 whole entry, looked up): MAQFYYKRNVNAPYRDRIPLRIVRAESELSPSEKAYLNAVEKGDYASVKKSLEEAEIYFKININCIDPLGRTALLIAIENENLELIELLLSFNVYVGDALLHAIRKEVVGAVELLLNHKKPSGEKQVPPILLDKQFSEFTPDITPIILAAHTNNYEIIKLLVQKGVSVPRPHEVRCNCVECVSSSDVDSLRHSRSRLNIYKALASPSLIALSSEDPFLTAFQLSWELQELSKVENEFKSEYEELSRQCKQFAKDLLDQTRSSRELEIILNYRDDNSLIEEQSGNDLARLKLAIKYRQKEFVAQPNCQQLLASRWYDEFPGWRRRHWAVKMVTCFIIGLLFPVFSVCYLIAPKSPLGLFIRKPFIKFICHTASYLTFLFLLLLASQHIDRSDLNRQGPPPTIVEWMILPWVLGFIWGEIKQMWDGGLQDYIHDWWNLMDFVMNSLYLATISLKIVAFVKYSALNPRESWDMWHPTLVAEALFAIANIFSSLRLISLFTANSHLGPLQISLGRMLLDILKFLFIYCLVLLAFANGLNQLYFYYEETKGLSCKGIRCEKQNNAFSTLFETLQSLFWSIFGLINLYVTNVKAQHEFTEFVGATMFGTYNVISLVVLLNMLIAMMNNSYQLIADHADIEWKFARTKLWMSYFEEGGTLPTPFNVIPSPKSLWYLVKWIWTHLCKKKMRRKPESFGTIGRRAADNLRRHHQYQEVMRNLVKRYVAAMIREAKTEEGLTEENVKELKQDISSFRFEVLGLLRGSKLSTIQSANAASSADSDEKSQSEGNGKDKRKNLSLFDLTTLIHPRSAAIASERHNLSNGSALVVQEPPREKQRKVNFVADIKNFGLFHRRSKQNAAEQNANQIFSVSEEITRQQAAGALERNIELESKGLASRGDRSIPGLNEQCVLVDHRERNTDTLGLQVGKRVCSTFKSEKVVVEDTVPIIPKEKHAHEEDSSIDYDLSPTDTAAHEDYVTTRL
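Material: HEK293 cells with stable TRPC4beta plus mu-opioid receptor expression; probe or stimulus: DAMGO in two steps, submaximal then maximal; technique: Fluo4 calcium fluorescence by kinetic imaging, 5 s 1 Hz baseline; measure: integrated fluorescence ratio relative to baseline, converted to per-well B score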
TRPC4 potent: allosteric potentiators of mouse TRPC4 channel | B-score at 10 µM | HEK293 TRPC4beta/mu-opioid, DAMGO EC20, Fluo-4 Ca2+ flux; stronger effect = higher value | AID 2227 | actives 0.42% (n = 310,000) | Q9QUQ5;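 active = B-score of calcium response area above 5 SD of library B-scores, with initial fluorescence ratio within 5 SD of library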;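 note: B-score of integrated fluorescence ratio over time as area under calcium response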
TRPC6 inh: blocks the mouse TRPC6 cation channel. HEK293-TRPC6, membrane potential dye, ACh-evoked depolarization; stronger effect = lower value. Q61143. actives 1.1% (n = 310,000). B-score at 10 µM;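 active = B-score under library mean minus 3 SD, initial fluorescence not abnormally high, positive integrated signal ratio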;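 note: B-score derived from integrated fluorescence ratio over the kinetic read; more negative B-score means stronger inhibition of depolarization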
TRPC4 act: opens the mouse TRPC4 cation channel. Q9QUQ5. HEK293 TRPC4beta/mu-opioid, Fluo4 calcium fluorescence; stronger effect = higher value. B-score at 10 µM. actives 0.49% (n = 310,000). AID 2237;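 active = B-score above 5 SD of library B-scores, and initial fluorescence ratio not above library mean plus 5 SD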;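 note: positive B-score marks a calcium rise read as TRPC4 activation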
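Material: TRPC4beta and mu-opioid receptor HEK293 stable cells | Incubation: 45 min room-temperature Fluo4 loading, 110 s read | Detection: Kinetic Fluo4 calcium fluorescence | Measure: Integrated baseline-normalised fluorescence ratio, converted to per-well B score | Benchmarks: Low control buffer alone, high control maximal DAMGO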
TRPC6 act: mouse TRPC6 channel activation. Q61143. HEK293-TRPC6 membrane potential dye fluorescence; stronger effect = higher value. B-score at 10 µM. actives 0.13% (n = 310,000);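 active = B-score of the integrated fluorescence ratio above library mean plus 3 SD, and starting fluorescence ratio within library mean plus 5 SD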;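 note: higher score means more depolarization so channel activation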
The depositor's hits bear a star.

How did O=c1c(O)cccc2cc(O)c(O)c(O)c12 do in these assays?
DSG3 Ab inh: 33.0*; TRPC4 block: inactive; TRPC4 potent: inactive; TRPC6 inh: inactive; TRPC4 act: inactive; TRPC6 act: inactive

How did Cc1c(CCOC(=O)c2ccc(Cl)cc2Cl)sc[n+]1CC(=O)c1ccccc1 do in these assays?
DSG3 Ab inh: 100.6

What do the screens show for `NCCc1nnc(SCc2ccccc2Cl)o1`?
DSG3 Ab inh: 95.4; TRPC4 block: inactive; TRPC4 potent: inactive; TRPC6 inh: inactive; TRPC4 act: inactive; TRPC6 act: inactive

How did NC(=O)c1nsc(C(=O)N(Cc2ccco2)C(C(=O)NCC2CCCO2)c2ccc(F)cc2)c1N (configuration not stated) do in these assays?
DSG3 Ab inh: 107.2; TRPC4 block: -6*; TRPC4 potent: inactive; TRPC6 inh: inactive; TRPC4 act: inactive; TRPC6 act: inactive

Results for O=C(COc1ccc(C(=S)N2CCOCC2)cc1Cl)Nc1ccccc1Cl ?
DSG3 Ab inh: 83.0*; TRPC4 block: inactive; TRPC4 potent: inactive; TRPC6 inh: inactive; TRPC4 act: inactive; TRPC6 act: inactive

How did COc1ccc(C2NCCc3c2[nH]c2ccccc32)cc1COc1ccc(F)cc1 (configuration not stated) do in these assays?
DSG3 Ab inh: 94.9; TRPC4 block: inactive; TRPC4 potent: inactive; TRPC6 inh: inactive; TRPC4 act: inactive; TRPC6 act: inactive

What do the screens show for `O=C(NCCc1ccccn1)c1ccc(OC2CCN(CCc3ccccc3)CC2)cc1`?
DSG3 Ab inh: 97.6; TRPC4 block: inactive; TRPC4 potent: inactive; TRPC6 inh: inactive; TRPC4 act: 66*; TRPC6 act: inactive

Results for COc1ccc(C(=O)Nc2ccc(N3CCCC3)cc2)cc1 ?
DSG3 Ab inh: 147.4; TRPC4 block: inactive; TRPC4 potent: inactive; TRPC6 inh: inactive; TRPC4 act: inactive; TRPC6 act: inactive

Results for CCCCN(CC)CCCNC(=O)c1cc2c(=O)n(CC)c3ccccc3c2s1 ?
DSG3 Ab inh: 89.8; TRPC4 block: inactive; TRPC4 potent: inactive; TRPC6 inh: inactive; TRPC4 act: inactive; TRPC6 act: inactive

What do the screens show for `Cc1ccc2nc3c(cc(C(=O)NCc4ccco4)c(=N)n3C3CCCC3)c(=O)n2c1`?
DSG3 Ab inh: 105.0; TRPC4 block: inactive; TRPC4 potent: inactive; TRPC6 inh: inactive; TRPC4 act: inactive; TRPC6 act: inactive

Results for O=C(NCCCN1CCN(c2ccccc2)CC1)Nc1ccccc1C(F)(F)F ?
DSG3 Ab inh: 105.5; TRPC4 block: -6*; TRPC4 potent: inactive; TRPC6 inh: inactive; TRPC4 act: inactive; TRPC6 act: inactive

How did Cc1cccc(C(=O)NC(=S)NCc2ccccc2)c1 do in these assays?
TRPC4 block: inactive; TRPC4 potent: inactive; TRPC6 inh: inactive; TRPC4 act: inactive; TRPC6 act: inactive

How did Cc1ccc(SCCNC(=S)Nc2ccccc2)cc1 do in these assays?
DSG3 Ab inh: 114.7; TRPC4 block: inactive; TRPC4 potent: inactive; TRPC6 inh: inactive; TRPC4 act: inactive; TRPC6 act: inactive

Results for CCOC(=O)CSc1nc(-c2ccccc2)nc2ccc(C)cc12 ?
DSG3 Ab inh: 76.5*; TRPC4 block: inactive; TRPC4 potent: inactive; TRPC6 inh: inactive; TRPC4 act: inactive; TRPC6 act: inactive

Results for c1nc(SSc2ncnc3nc[nH]c23)c2[nH]cnc2n1 ?
DSG3 Ab inh: 66.0*

Results for C[C@H]1[C@H](C)CC[C@]2(C(=O)O)CC[C@]3(C)C(=CC[C@@H]4[C@@]5(C)CC[C@H](O)C(C)(C)[C@@H]5CC[C@]43C)[C@H]12 ?
DSG3 Ab inh: 97.8; TRPC4 block: inactive; TRPC4 potent: inactive; TRPC6 inh: inactive; TRPC4 act: inactive; TRPC6 act: inactive

Results for COc1ccccc1C1(CCNC(C)c2cccs2)CCOC(C(C)C)C1 (configuration not stated) ?
DSG3 Ab inh: 92.5; TRPC4 block: inactive; TRPC4 potent: inactive; TRPC6 inh: inactive; TRPC4 act: 77*; TRPC6 act: inactive

Results for O=C(O)c1cnc(-c2ccccc2)nc1Sc1ccc(Cl)cc1Cl ?
DSG3 Ab inh: 111.1; TRPC4 block: -6*; TRPC4 potent: inactive; TRPC6 inh: inactive; TRPC4 act: inactive; TRPC6 act: inactive

How did Cc1ccc(C(=O)NCCCN2CCN(CCCNC(=O)c3ccc(C)cc3)CC2)cc1 do in these assays?
DSG3 Ab inh: 109.5; TRPC4 block: inactive; TRPC4 potent: inactive; TRPC6 inh: inactive; TRPC4 act: inactive; TRPC6 act: inactive

What do the screens show for `COc1cc(CN2CCNC(=O)C2CC(=O)N(C)CCC2CCOCC2)cc(OC)c1` (configuration not stated)?
DSG3 Ab inh: 96.5; TRPC4 block: inactive; TRPC4 potent: inactive; TRPC6 inh: inactive; TRPC4 act: inactive; TRPC6 act: inactive

Results for CCOc1ccc(N(CC(=O)NCCSCc2ccco2)S(=O)(=O)c2ccc(F)cc2)cc1 ?
DSG3 Ab inh: 97.9; TRPC4 block: inactive; TRPC4 potent: inactive; TRPC6 inh: inactive; TRPC4 act: inactive; TRPC6 act: inactive

Results for O=c1c(N=Nc2ccc(O)cc2)c(-c2ccccc2)[nH]n1-c1ccc([N+](=O)[O-])cc1 ?
DSG3 Ab inh: 85.3; TRPC4 block: inactive; TRPC4 potent: inactive; TRPC6 inh: inactive; TRPC4 act: inactive; TRPC6 act: inactive

What do the screens show for `CC(C)(C)c1cc(Cl)ccc1OCCn1ccnc1`?
DSG3 Ab inh: 111.7; TRPC4 block: inactive; TRPC4 potent: 42*; TRPC6 inh: inactive; TRPC4 act: 63*; TRPC6 act: inactive

Results for CC(C)CNC(=O)C(=O)NCc1ccccn1 ?
DSG3 Ab inh: 15.5*; TRPC4 block: inactive; TRPC4 potent: inactive; TRPC6 inh: inactive; TRPC4 act: inactive; TRPC6 act: inactive

Results for O=c1c(Cc2ccc(F)cc2)c(O)ccn1CCc1cnc[nH]1 ?
DSG3 Ab inh: 98.3; TRPC4 block: inactive; TRPC4 potent: inactive; TRPC6 inh: inactive; TRPC4 act: 108*; TRPC6 act: inactive

What do the screens show for `CN(Cc1ccccc1)C(=O)c1oc(=O)c2ccccc2c1-c1ccccc1`?
DSG3 Ab inh: 128.1; TRPC4 block: inactive; TRPC4 potent: 16*; TRPC6 inh: inactive; TRPC4 act: inactive; TRPC6 act: inactive

How did Nc1c(-c2ccccc2)cnn1-c1ccccc1 do in these assays?
DSG3 Ab inh: 104.5; TRPC4 block: inactive; TRPC4 potent: inactive; TRPC6 inh: inactive; TRPC4 act: inactive; TRPC6 act: inactive

Results for COc1ccc(C)cc1S(=O)(=O)Nc1ccc(F)c(Cl)c1 ?
DSG3 Ab inh: 99.0; TRPC4 block: inactive; TRPC4 potent: 10*; TRPC6 inh: inactive; TRPC4 act: inactive; TRPC6 act: inactive
